How the values were obtained:
Digitaria sanguinalis [1] = experiment: Herbicidal activity against Digitaria sanguinalis (hairy crabgrass) assessed as inhibition of fresh weed plant weights at 400 g ai/ha using pre-emergence treatment protocol under field trials conditions measured 30 days post soil treatment relative to untreated control; assay type: functional; conditions: 720 h
In short: (§1)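 Field pre-emergence trial. Treatments were applied to the soil surface within 24 h after maize planting, at 300, 400, 600 and 800 g a.i. ha^-1. Fresh weight of aerial plant parts was measured 30 days later, and percent inhibition calculated relative to the water-sprayed control.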

Digitaria sanguinalis [2] = experiment: Herbicidal activity against Digitaria sanguinalis (hairy crabgrass) assessed as inhibition of fresh weed plant weights at 600 g ai/ha using pre-emergence treatment protocol under greenhouse conditions relative to untreated control; assay type: functional
In short: (§2)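 Pre-emergence test in plastic pots kept in a greenhouse at 22-25 °C. Fresh weight of aerial plant parts was measured 20 days later, and percent inhibition calculated relative to water-sprayed controls. Metolachlor served as the positive control. Three replicates were run per concentration.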

[3] = test system: Brassica rapa subsp. oleifera; experiment: Toxicity against Brassica rapa subsp. oleifera var. JING GUAN 1 assessed as inhibition of fresh weed plant weights at 300 g ai/ha using pre-emergence treatment protocol under greenhouse conditions relative to untreated control; assay type: organism-based; conditions: in vivo, other; in short: as §2
Digitaria sanguinalis [4] = experiment: Herbicidal activity against Digitaria sanguinalis (hairy crabgrass) assessed as inhibition of fresh weed plant weights at 300 g ai/ha using pre-emergence treatment protocol under greenhouse conditions relative to untreated control; assay type: functional; in short: as §2
Portulaca oleracea [5] = experiment: Herbicidal activity against Portulaca oleracea assessed as inhibition of shoot growth at […] measured 7 days post treatment; assay type: functional; conditions: 168 h, read-out: GI
In short: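 Petri-dish agar assay. A 10 g/L stock of compound in acetone was mixed into molten agar; the untreated control was agar without compound. Seeds were placed on the agar surface and the cups were covered with glass lids. Incubation was 25 ± 1 °C, 50-55% RH, 12 h light/12 h dark, for 7 days. Root and shoot lengths were measured and growth inhibition calculated against the control, in three replicates.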

Echinochloa crus-galli [6] = experiment: Herbicidal activity against Echinochloa crus-galli (barnyard grass) assessed as inhibition of fresh weed plant weights at 600 g ai/ha using pre-emergence treatment protocol under greenhouse conditions relative to untreated control; assay type: functional; in short: as §2
Eleusine indica [7] = experiment: Herbicidal activity against Eleusine indica assessed as inhibition of fresh weed plant weights at 800 g ai/ha using pre-emergence treatment protocol under field trials conditions measured 30 days post soil treatment relative to untreated control; assay type: functional; conditions: 720 h; in short: as §1
Eleusine indica [8] = experiment: Herbicidal activity against Eleusine indica assessed as inhibition of fresh weed plant weights at 600 g ai/ha using pre-emergence treatment protocol under greenhouse conditions relative to untreated control; assay type: functional; in short: as §2
Convolvulus arvensis = experiment: Herbicidal activity against Convolvulus arvensis assessed as inhibition of fresh weed plant weights at 400 g ai/ha using pre-emergence treatment protocol under field trials conditions measured 30 days post soil treatment relative to untreated control; assay type: functional; conditions: 720 h; in short: as §1
Echinochloa crus-galli [9] = experiment: Herbicidal activity against Echinochloa crus-galli (barnyard grass) assessed as inhibition of root growth at […] measured 7 days post treatment; assay type: functional; parameters: dose or concentration left out as unconfirmed; conditions: 168 h, read-out: GI
Eleusine indica [10] = experiment: Herbicidal activity against Eleusine indica assessed as inhibition of fresh weed plant weights at 300 g ai/ha using pre-emergence treatment protocol under greenhouse conditions relative to untreated control; assay type: functional; in short: as §2
Portulaca oleracea [11] = experiment: Herbicidal activity against Portulaca oleracea assessed as inhibition of fresh weed plant weights at 400 g ai/ha using pre-emergence treatment protocol under field trials conditions measured 30 days post soil treatment relative to untreated control; assay type: functional; conditions: 720 h; in short: as §1
Portulaca oleracea [12] = experiment: Herbicidal activity against Portulaca oleracea assessed as inhibition of root growth at […] measured 7 days post treatment; assay type: functional; parameters: dose or concentration left out as unconfirmed; conditions: 168 h, read-out: GI
Echinochloa crus-galli [13] = experiment: Herbicidal activity against Echinochloa crus-galli (barnyard grass) assessed as inhibition of fresh weed plant weights at 300 g ai/ha using pre-emergence treatment protocol under field trials conditions measured 30 days post soil treatment relative to untreated control; assay type: functional; conditions: 720 h; in short: as §1

`Cc1nn(CC(F)(F)F)c(CS(=O)(=O)C2=NOC(C)(C)C2)c1Cl` was tested, and the inhibition at 400 g/ha (Digitaria sanguinalis [1]) was 98%, the inhibition at 600 g/ha (Digitaria sanguinalis [2]) was 100% and the “inhibition (INH)” value [3] was 12%. The inhibition at 300 g/ha (Digitaria sanguinalis [4]) was 97%, the inhibition of growth at 100000 µg/mL (Portulaca oleracea [5]) was 54% and the inhibition at 600 g/ha (Echinochloa crus-galli [6]) was 100%. It also gave an inhibition at 800 g/ha (Eleusine indica [7]) of 99%, an inhibition at 600 g/ha (Eleusine indica [8]) of 100% and an inhibition at 400 g/ha (Convolvulus arvensis) of 16%. The inhibition of growth (Echinochloa crus-galli [9]) was 62%, the inhibition at 300 g/ha (Eleusine indica [10]) was 99% and the inhibition at 400 g/ha (Portulaca oleracea [11]) was 85%. The inhibition of growth (Portulaca oleracea [12]) was 63% and the inhibition at 300 g/ha (Echinochloa crus-galli [13]) was 100%.

Reference: ChEMBL document CHEMBL3046055, “Synthesis and herbicidal activity of novel N-(2,2,2)-trifluoroethylpyrazole derivatives” (J Agric Food Chem, 2010)
